Reference: article PMC7415964 (The Journal of Biological Chemistry, 2021)
Where a SMILES comes first, the peptide text is derived from it. The star is where a group is joined. FITC = O=C1OC2(c3ccc(O)cc3Oc3cc(O)ccc32)c2ccc(NC(=S)*)cc21

Columns and labels:
[1] = target: EVA1(P672_(22-32)) hybrid protein (not stated | Rhipicephalus pulchellus); assay: BLI
[2] = target: C–C motif chemokine ligand 8 (CCL8) (human) (UniProt P80075)
human CCL8-647 (human) = human CCL8-647 (human) (UniProt P80075); assay: flow cytometry on cells
human CCL2-647 (human) = human CCL2-647 (human) (UniProt P13500); assay: flow cytometry on cells
Sequence of human CCL2-647 (human) (P13500 24-99): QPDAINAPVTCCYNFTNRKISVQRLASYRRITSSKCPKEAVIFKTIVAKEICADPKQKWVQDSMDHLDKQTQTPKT

CCL8 = target: T1, CCL8 (Homo sapiens, UniProt P80075); assay: Fluorescence polarization assay, CCL8; type: binding; conditions: fluorescent peptide 50 nM, CCL8 1 μM, 30 min, compared with scrambled control
T1 sequence (P80075 24-99): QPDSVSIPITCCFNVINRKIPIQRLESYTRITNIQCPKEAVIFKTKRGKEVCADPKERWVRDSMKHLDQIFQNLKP
Procedure, shortened: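 Polarization read with FITC filters, gain set to 35 mP on a peptide-only well, and converted to anisotropy A = 2P/(3 − P). Two technical × three biological replicates. Scrambled FITC peptide as negative control; one-way ANOVA with Sidak's correction.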

CCL18 = assay: Fluorescence polarization assay, CCL18; type: binding; conditions: BK1.1FITC 50 nM, chemokine 1 μM, compared with negative control CXCL1
Procedure, shortened: (§1)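 Polarization read with FITC filters, gain set at 35 mP on a peptide-only well, and converted to anisotropy, A = 2P/(3 − P). CXCL1 negative control. Two technical, three biological replicates. One-way ANOVA with Sidak's correction.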

CCL7 = assay: Fluorescence polarization assay, CCL7; type: binding; conditions: BK1.1FITC 50 nM, chemokine 1 μM, compared with negative control CXCL1
Procedure, shortened: as §1

[3] = target: T2, C–C motif chemokine ligand 8 (CCL8) (human), P80075; assay: native MS; conditions: remark: other sources report otherwise
T2 chain: T1 sequence (P80075 24-99)

P672–CCL8 complex = assay: Hydrogen–deuterium exchange MS of the P672–CCL8 complex; conditions: complex versus free CCL8; 5 s, 30 s, 5 min, 60 min; triplicate

With “C–C motif chemokine ligand 8 (CCL8) (from UniProt P80075 24-99)” the Kd [1] was 490 nM.

For evasin EVA-P672 (natural protein), the IC50 of inhibition of CCL8-induced THP-1 cell migration [2] was 2.6 nM, the IC50 (human CCL8-647 (human)) was 21 nM and the IC50 (human CCL2-647 (human)) was 21 nM.

`CC(C)[C@H](NC(=O)[C@@H]1CCCN1C(=O)[C@H](CCCCN)NC(=O)[C@H](Cc1ccccc1)NC(=O)[C@H](Cc1ccccc1)NC(=O)[C@H](CC(=O)O)NC(=O)[C@H](CCC(=O)O)NC(=O)[C@H](Cc1ccc(O)cc1)NC(=O)[C@H](CC(=O)O)NC(=O)[C@H](CCC(=O)O)NC(=O)[C@H](CC(=O)O)NC(=O)[C@H](CCC(=O)O)NC(=S)Nc1ccc2c(c1)C(=O)OC21c2ccc(O)cc2Oc2cc(O)ccc21)C(=O)N[C@H](C(=O)N[C@@H](C)C(=O)N[C@@H](Cc1ccc(O)cc1)C(=O)N[C@@H](Cc1ccccc1)C(N)=O)[C@@H](C)O` [BK1.1FITC] ({FITC}-EDEDYEDFFKPVTAYF-NH2) was tested, and the “change in anisotropy upon incubation with CCL8” value (CCL8) was “displayed an increase in anisotropy”, the “change in anisotropy with CCL18” value (CCL18) was “significant increases in anisotropy” and the “change in anisotropy with CCL7” value (CCL7) was “significant increases in anisotropy”.

B1: C–C motif chemokine ligand 8 (CCL8), P80075 24-99 (ligand)
chain: T1 sequence (P80075 24-99)
For B1, the stoichiometry N [3] was 2 and the “% relative deuterium uptake (%D), CCL8 Arg18–Ser27” value (P672–CCL8 complex) was −6 to −18%.
